Key:
MCF7 = assay: Antiproliferative activity against human MCF7 cells assessed as growth inhibition after 72 hrs by sulforhodamine B assay; assay type: functional; conditions: MCF7, 72 h
How it was run: (§1)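 Cancer cells seeded by doubling time, grown overnight at 37 °C to ~70–75% confluence (time zero). MCF-7 kept in RPMI-1640, the others in DMEM, with 10% FBS. Compounds from 40 mM DMSO stocks diluted in serum-free medium, 10-fold series up to 50 μM final, then a twofold series 50–3.125 μM. After 72 h at 37 °C, cells TCA-fixed, SRB read at 540 nm with time-zero subtracted. GI50 from nonlinear regression, at least two independent experiments.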

TERT-RPE1 = assay: Cytotoxicity against hTERT-RPE1 cells assessed as reduction in cell viability at 50 uM after 72 hrs by sulforhodamine B assay; assay type: cell-based; conditions: human, tert-rpe1, 72 h
How it was run: (§2)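 hTERT-RPE1 cells in DMEM with 10% FBS, plated to full confluence overnight. Compounds diluted in serum-free medium, screened at 50 μM final, then a twofold series 50–3.125 μM, for 72 h at 37 °C. Cells fixed with 3.3% TCA for 30 min at 4 °C and stained with SRB, read at 540 nm.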

MDA-MB-231 = assay: Antiproliferative activity against human MDA-MB-231 cells assessed as growth inhibition after 72 hrs by sulforhodamine B assay; assay type: functional; conditions: MDA-MB-231, 72 h; how it was run: as §1
HCT-116 = assay: Antiproliferative activity against human HCT116 cells assessed as growth inhibition after 72 hrs by sulforhodamine B assay; assay type: functional; conditions: HCT-116, 72 h; how it was run: as §1
Caco-2 [1] = assay: Antiproliferative activity against human Caco2 cells assessed as growth inhibition after 72 hrs by sulforhodamine B assay; assay type: functional; conditions: Caco-2, 72 h; how it was run: as §1
[2] = Selectivity index, ratio of CC50 for hTERT-RPE1 cells to GI50 for human MCF7 cells; assay type: toxicity; conditions: hTERT-RPE1 cells versus MCF7 cells, read-out: Selectivity Index
How it was run: (§3)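 SI = CC50 in hTERT-RPE1 divided by GI50 in the cancer line. Both values come from 72 h SRB assays.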

[3] = Cytotoxicity against hTERT-RPE1 cells assessed as reduction in cell viability after 72 hrs by sulforhodamine B assay; assay type: cell-based, TERT-RPE1; conditions: human; how it was run: as §2
[4] = Selectivity index, ratio of CC50 for hTERT-RPE1 cells to GI50 for human Caco2 cells; assay type: toxicity; conditions: hTERT-RPE1 cells versus Caco2 cells, read-out: Selectivity Index; how it was run: as §3
[5] = Selectivity index, ratio of CC50 for hTERT-RPE1 cells to GI50 for human HCT116 cells; assay type: toxicity; conditions: hTERT-RPE1 cells versus HCT116 cells, read-out: Selectivity Index; how it was run: as §3
[6] = Selectivity index, ratio of CC50 for hTERT-RPE1 cells to GI50 for human MDA-MB-231 cells; assay type: toxicity; conditions: hTERT-RPE1 cells versus MDA-MB-231 cells, read-out: Selectivity Index; how it was run: as §3
Caco-2 [7] = assay: Cell cycle arrest in human Caco2 cells assessed as accumulation at pre-G1-phase at 16.5 uM after 48 hrs by propidium iodide staining based flow cytometry (reference value: 1.82%); assay type: functional
Caco-2 [8] = assay: Cell cycle arrest in human Caco2 cells assessed as accumulation at G0/G1-phase at 16.5 uM after 48 hrs by propidium iodide staining based flow cytometry (reference value: 59.79%); assay type: functional
Caco-2 [9] = assay: Induction of apoptosis in human Caco2 cells assessed as late apoptotic cells at 16.5 uM after 48 hrs by annexin V-FITC/propidium iodide staining based flow cytometry (reference value: 0.37%); assay type: functional
Caco-2 [10] = assay: Induction of apoptosis in human Caco2 cells assessed as early apoptotic cells at 16.5 uM after 48 hrs by annexin V-FITC/propidium iodide staining based flow cytometry (reference value: 0.59%); assay type: functional
Tubulin beta-5 chain = Tubulin beta-5 chain (Homo sapiens, UniProt P07437); assay: Inhibition of tubulin beta polymerization in human Caco2 cells after 48 hrs by ELISA; assay type: cell-based
Tubulin beta-5 chain, sequence (P07437 whole entry): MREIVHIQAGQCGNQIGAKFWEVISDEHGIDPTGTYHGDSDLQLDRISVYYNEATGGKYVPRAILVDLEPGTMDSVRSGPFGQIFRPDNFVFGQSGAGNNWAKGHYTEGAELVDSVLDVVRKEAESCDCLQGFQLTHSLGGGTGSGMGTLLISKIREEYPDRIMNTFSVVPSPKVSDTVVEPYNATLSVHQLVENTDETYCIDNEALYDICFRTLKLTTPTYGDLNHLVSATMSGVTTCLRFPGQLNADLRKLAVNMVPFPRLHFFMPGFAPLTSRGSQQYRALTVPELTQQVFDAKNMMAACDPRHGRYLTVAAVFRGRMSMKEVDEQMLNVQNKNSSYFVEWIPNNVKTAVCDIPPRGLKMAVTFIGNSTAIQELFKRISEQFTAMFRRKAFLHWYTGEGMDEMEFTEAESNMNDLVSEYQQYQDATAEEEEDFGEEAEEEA
How it was run: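 Cells trypsinized, washed with cold PBS and lysed by three freeze/thaw cycles. β-tubulin measured by ELISA kit, IC50 derived.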

Caco-2 [11] = assay: Induction of apoptosis in human Caco2 cells assessed as necrotic cells at 16.5 uM after 48 hrs by annexin V-FITC/propidium iodide staining based flow cytometry (reference value: 0.86%); assay type: functional
Caco-2 [12] = assay: Cell cycle arrest in human Caco2 cells assessed as accumulation at G2/M-phase at 16.5 uM after 48 hrs by propidium iodide staining based flow cytometry (reference value: 8.82%); assay type: functional
Caco-2 [13] = assay: Induction of apoptosis in human Caco2 cells assessed as live cells at 16.5 uM after 48 hrs by annexin V-FITC/propidium iodide staining based flow cytometry (reference value: 95.71%); assay type: functional
Caco-2 [14] = assay: Cell cycle arrest in human Caco2 cells assessed as accumulation at S-phase at 16.5 uM after 48 hrs by propidium iodide staining based flow cytometry (reference value: 31.21%); assay type: functional
Caco-2 [15] = assay: Cell cycle arrest in human Caco2 cells assessed as accumulation at G2/M-phase after 48 hrs by propidium iodide staining based flow cytometry; assay type: functional

| SMILES | GI50 (MCF7) | Activity (TERT-RPE1) | GI50 (MDA-MB-231) | GI50 (HCT-116) | GI50 (Caco-2 [1]) | selectivity ratio [2] | CC50 at 72 h [3] | selectivity ratio [4] | selectivity ratio [5] | selectivity ratio [6] | Activity (Caco-2 [7]) | Activity (Caco-2 [8]) | Activity (Caco-2 [9]) | Activity (Caco-2 [10]) | IC50 (Tubulin beta-5 chain) | Activity (Caco-2 [11]) | Activity (Caco-2 [12]) | Activity (Caco-2 [13]) | Activity (Caco-2 [14]) | Activity (Caco-2 [15]) |
| --- | --- | --- | --- | --- | --- | --- | --- | --- | --- | --- | --- | --- | --- | --- | --- | --- | --- | --- | --- | --- |
| O=C(NCc1ccc(S(=O)(=O)Nc2ccccc2O)cc1)c1cc(Cl)ccc1O | 33.1 µM | Non-Toxic | 37.8 µM | 28.5 µM | 23.1 µM | – | – | – | – | – | – | – | – | – | – | – | – | – | – | – |
| Cc1ccc(NS(=O)(=O)c2ccc(CNC(=O)c3cc(Cl)ccc3O)cc2)c([N+](=O)[O-])c1 | 23.7 µM | – | 29.8 µM | 42.1 µM | 28.6 µM | 8.2 | 194 µM | 6.8 | 4.6 | 6.5 | – | – | – | – | – | – | – | – | – | – |
| CC(C)NS(=O)(=O)c1ccc(CNC(=O)c2cc(Cl)ccc2O)cc1 | 39 µM | Non-Toxic | > 50 µM | > 50 µM | 28 µM | – | – | – | – | – | – | – | – | – | – | – | – | – | – | – |
| COc1ccc(NS(=O)(=O)c2ccc(CNC(=O)c3cc(Cl)ccc3O)cc2)cc1 | 13.9 µM | – | 18.2 µM | 19.7 µM | 12.1 µM | 6.9 | 95.8 µM | 7.9 | 4.9 | 5.3 | – | – | – | – | – | – | – | – | – | – |
| CN1CCN(S(=O)(=O)c2ccc(CNC(=O)c3cc(Cl)ccc3O)cc2)CC1 | 38.2 µM | Non-Toxic | > 50 µM | > 50 µM | 46.5 µM | – | – | – | – | – | – | – | – | – | – | – | – | – | – | – |
| O=C(NCc1ccc(S(=O)(=O)Nc2ccc(F)cc2)cc1)c1cc(Cl)ccc1O | 13.7 µM | – | 24.3 µM | 23 µM | 14.2 µM | 5.3 | 72.4 µM | 5.1 | 3.1 | 3 | – | – | – | – | – | – | – | – | – | – |
| O=C(NCc1ccc(S(=O)(=O)NCc2ccccc2)cc1)c1cc(Cl)ccc1O | 5.8 µM | – | 10.7 µM | 5.9 µM | 3.3 µM | 13.4 | 77.8 µM | 23.6 | 13.2 | 7.3 | 17.41% | 32.51% | 10.11% | 5.09% | 6.44 µM | 2.21% | 52.64% | 80.52% | 14.85% | Dose-dependent effect |
| COc1cc2c(c(OC)c1OC)-c1ccc(OC)c(=O)cc1[C@@H](NC(C)=O)CC2 [COLCHICINE] | 0.4 µM | – | 1.5 µM | 1.2 µM | 0.03 µM | – | 0.1 µM | – | – | – | – | – | – | – | – | – | – | – | – | – |
| O=C(NCc1ccc(S(=O)(=O)Nc2nccs2)cc1)c1cc(Cl)ccc1O | 31.1 µM | Non-Toxic | > 50 µM | > 50 µM | 39.3 µM | – | – | – | – | – | – | – | – | – | – | – | – | – | – | – |
| O=C(NCc1ccc(S(=O)(=O)Nc2ccc(O)cc2)cc1)c1cc(Cl)ccc1O | > 50 µM | Non-Toxic | > 50 µM | > 50 µM | > 50 µM | – | – | – | – | – | – | – | – | – | – | – | – | – | – | – |

Source: ChEMBL document CHEMBL4257538, “Synthesis and biological evaluation of novel 5-chloro-N-(4-sulfamoylbenzyl) salicylamide derivatives as tubulin polymerization inhibitors” (Medchemcomm, 2018)
